# Assay results as given in ChEMBL document CHEMBL4823248, “Pyrazole Agonist of the Apelin Receptor Improves Symptoms of Metabolic Syndrome in Mice” (J Med Chem, 2021).
# Tests used:
# [1] = Half life in human pooled liver microsomes at 1 uM incubated up to 120 mins in presence of NADPH by LC-MS analysis; format: ADME, Microsome
# [2] = Intrinsic clearance in human pooled liver microsomes at 1 uM incubated up to 120 mins in presence of NADPH by LC-MS analysis; format: ADME, Microsome; conditions: read-out: CLH
# [3] = target: T1, Apelin receptor (Homo sapiens, UniProt P35414); experiment: Agonist activity at human APJ receptor expressed in CHO cells assessed as inhibition of forskolin-induced cAMP accumulation measured after 30 mins by TR-FRET assay
# T1 sequence (P35414 whole entry): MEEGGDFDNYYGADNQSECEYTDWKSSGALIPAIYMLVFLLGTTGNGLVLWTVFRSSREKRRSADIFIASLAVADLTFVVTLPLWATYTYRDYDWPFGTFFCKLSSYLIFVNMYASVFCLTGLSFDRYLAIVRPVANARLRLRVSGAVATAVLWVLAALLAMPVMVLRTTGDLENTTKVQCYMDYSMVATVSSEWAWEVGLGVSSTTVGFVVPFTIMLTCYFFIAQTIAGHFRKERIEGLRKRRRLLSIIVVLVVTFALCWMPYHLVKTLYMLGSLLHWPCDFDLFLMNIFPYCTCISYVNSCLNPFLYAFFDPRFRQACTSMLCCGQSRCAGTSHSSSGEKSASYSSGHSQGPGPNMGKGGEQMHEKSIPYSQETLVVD
# [4] = target: T1, Apelin receptor; experiment: Agonist activity at human AGTRL1 expressed in CHO-K1 cells assessed as induction of beta-arrestin 2 recruitment incubated for 90 mins by PathHunter assay; format: functional, cell-based
# [5] = Protein binding in human plasma at 10 uM measured after 4 hrs by LC-MS/MS analysis; format: ADME, cell-free; conditions: read-out: PPB (converted)
# Method in brief: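 Human plasma spiked at 10 μM, dialyzed against phosphate/NaCl buffer by rapid equilibrium dialysis for 4 h at 37 °C with shaking at 100 rpm. Samples matrix-matched, protein precipitated with cold acetonitrile/formic acid, and analyzed by LC−MS/MS. Three independent samples.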
# [6] = Half life in CD-1 mouse brain at 15 mg/kg, ip measured up to 24 hrs by LC-MS/MS analysis; format: ADME, organism-based
# Method in brief: (§1)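 Male CD-1 mice, about 10 weeks old, acclimated 72 h. Single 15 mg/kg IP dose formulated in modified citrate buffer (pH 6). Animals sacrificed at 0.5, 1, 2, 4, 8 and 24 h to collect plasma and brain samples. Cmax, AUC_all, CL and T1/2 determined.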
# [7] = Cmax in CD-1 mouse plasma at 15 mg/kg, ip measured up to 24 hrs by LC-MS/MS analysis; format: ADME, organism-based; design: route intraperitoneal, dose 15 mg/kg, time <=24; method in brief: as §1
# [8] = Clearance in CD-1 mouse plasma at 15 mg/kg, ip measured up to 24 hrs by LC-MS/MS analysis; format: ADME, organism-based; method in brief: as §1
# [9] = AUC in CD-1 mouse plasma at 15 mg/kg, ip measured up to 24 hrs by LC-MS/MS analysis; format: ADME, organism-based; design: route intraperitoneal, dose 15 mg/kg, time <=24; method in brief: as §1
# [10] = target: T2, Apelin receptor (Mus musculus, UniProt Q9WV08); experiment: Agonist activity at Galphaq16-fused mouse APJ receptor expressed in CHO cells assessed as stimulation of Ca2+ mobilization incubated for 1 hr by Calcium 5-dye based fluorescence based assay; format: cell-based
# T2 sequence (Q9WV08 whole entry): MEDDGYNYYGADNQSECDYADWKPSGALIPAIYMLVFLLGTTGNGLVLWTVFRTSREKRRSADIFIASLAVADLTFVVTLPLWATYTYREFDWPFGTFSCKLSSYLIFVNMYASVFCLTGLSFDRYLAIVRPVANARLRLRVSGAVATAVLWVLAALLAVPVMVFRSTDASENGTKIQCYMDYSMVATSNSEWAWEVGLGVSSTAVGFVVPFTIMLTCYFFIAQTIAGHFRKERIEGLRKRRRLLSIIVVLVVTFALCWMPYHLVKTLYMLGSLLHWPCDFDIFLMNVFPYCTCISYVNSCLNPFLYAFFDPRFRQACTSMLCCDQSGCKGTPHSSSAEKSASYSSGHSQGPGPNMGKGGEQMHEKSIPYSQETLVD
# Method in brief: (§2)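 CHO cells stably co-expressing Gαq16 with mouse APJ or human AGTR1; 20,000 hAGTR1 cells per well, plated 24 h at 37 °C. Loaded 1 h at 37 °C with Calcium 5 dye in HBSS buffer with 20 mM HEPES, 1% BSA, 10 μM probenecid, 1% DMSO final. Stimulated with compounds at various concentrations; fluorescence read on FLIPR Tetra. Duplicate, 2−3 runs.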
# [11] = target: Voltage-gated inwardly rectifying potassium channel KCNH2 (Homo sapiens, UniProt Q12809); experiment: Displacement of [3H]astemizole from human ERG at 10 uM measured after 60 mins by scintillation counter method; conditions: 1 h
# Voltage-gated inwardly rectifying potassium channel KCNH2, sequence (Q12809 whole entry): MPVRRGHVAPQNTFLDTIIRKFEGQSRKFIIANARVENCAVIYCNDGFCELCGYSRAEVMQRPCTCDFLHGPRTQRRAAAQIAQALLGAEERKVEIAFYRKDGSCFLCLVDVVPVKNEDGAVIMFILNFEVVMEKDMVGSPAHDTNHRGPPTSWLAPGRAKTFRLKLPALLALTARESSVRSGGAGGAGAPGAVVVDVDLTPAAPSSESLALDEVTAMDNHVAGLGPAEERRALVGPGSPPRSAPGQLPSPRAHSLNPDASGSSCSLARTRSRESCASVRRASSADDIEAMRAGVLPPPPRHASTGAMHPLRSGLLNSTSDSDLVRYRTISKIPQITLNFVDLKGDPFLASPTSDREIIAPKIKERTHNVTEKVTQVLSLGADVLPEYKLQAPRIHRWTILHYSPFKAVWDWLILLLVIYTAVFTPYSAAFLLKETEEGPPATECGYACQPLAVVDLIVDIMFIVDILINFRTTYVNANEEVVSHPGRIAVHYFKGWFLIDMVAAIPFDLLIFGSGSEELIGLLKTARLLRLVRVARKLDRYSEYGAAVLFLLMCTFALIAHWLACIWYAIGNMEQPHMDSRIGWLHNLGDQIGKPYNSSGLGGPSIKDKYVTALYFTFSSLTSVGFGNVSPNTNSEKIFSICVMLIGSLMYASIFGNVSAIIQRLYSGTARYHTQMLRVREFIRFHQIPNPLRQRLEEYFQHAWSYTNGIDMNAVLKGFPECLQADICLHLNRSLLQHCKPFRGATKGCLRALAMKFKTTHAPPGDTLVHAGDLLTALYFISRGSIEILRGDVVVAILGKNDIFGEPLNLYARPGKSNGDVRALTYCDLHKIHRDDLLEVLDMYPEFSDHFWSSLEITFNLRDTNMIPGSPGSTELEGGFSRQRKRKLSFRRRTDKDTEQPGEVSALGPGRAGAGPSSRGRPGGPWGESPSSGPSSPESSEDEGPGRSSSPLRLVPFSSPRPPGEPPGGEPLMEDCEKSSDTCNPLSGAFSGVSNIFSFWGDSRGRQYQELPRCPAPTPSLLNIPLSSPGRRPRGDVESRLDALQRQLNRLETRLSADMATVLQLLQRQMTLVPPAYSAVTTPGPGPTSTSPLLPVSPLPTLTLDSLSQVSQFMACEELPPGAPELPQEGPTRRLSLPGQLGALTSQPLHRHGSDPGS
# Method in brief: (§3)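 Competition binding using 4 μg hERG-expressing membranes with ~3 nM [3H]astemizole for 60 min in pH 7.4 HEPES buffer with 0.1% BSA. Terminated by filtration onto polyethyleneimine-soaked GF/B filters, washed with ice-cold buffer, and counted with scintillant. At least two runs in duplicate.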
# [12] = AUC in CD-1 mouse brain at 15 mg/kg, ip measured up to 24 hrs by LC-MS/MS analysis; format: ADME, organism-based; design: route intraperitoneal, dose 15 mg/kg, time <=24; method in brief: as §1
# [13] = target: hERG (KCNH2) (Homo sapiens, UniProt Q12809); experiment: Displacement of [3H]astemizole from human ERG at 10 uM measured after 60 mins by scintillation counter method relative to control; conditions: probe [3H]astemizole; method in brief: as §3
# hERG (KCNH2), sequence (Q12809 whole entry): as above
# [14] = Cmax in CD-1 mouse brain at 15 mg/kg, ip measured up to 24 hrs by LC-MS/MS analysis; format: ADME, organism-based; design: route intraperitoneal, dose 15 mg/kg, time <=24; method in brief: as §1
# [15] = Kinetic solubility of the compound in pH 7.4 PBS buffer measured after 2 hrs by LC-MS/MS analysis; format: physicochemical; conditions: read-out: Kinetic_solubility
# Method in brief: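 20 mM DMSO stock diluted into PBS pH 7.4 to a targeted 400 μM. Agitated 2 h at room temperature, filtered through 1 μm glass fiber, and eluate diluted 400-fold in acetonitrile/water (1:1) for analysis.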
# [16] = Half life in CD-1 mouse plasma at 15 mg/kg, ip measured up to 24 hrs by LC-MS/MS analysis; format: ADME, organism-based; method in brief: as §1
# [17] = target: T3, Type-1 angiotensin II receptor (Homo sapiens, UniProt P30556); experiment: Agonist activity at Galphaq16-fused human AGTR1 expressed in CHO cells assessed as stimulation of Ca2+ mobilization incubated for 1 hr by Calcium 5-dye based fluorescence based assay; format: functional, cell-based; method in brief: as §2
# T3 sequence (P30556 whole entry): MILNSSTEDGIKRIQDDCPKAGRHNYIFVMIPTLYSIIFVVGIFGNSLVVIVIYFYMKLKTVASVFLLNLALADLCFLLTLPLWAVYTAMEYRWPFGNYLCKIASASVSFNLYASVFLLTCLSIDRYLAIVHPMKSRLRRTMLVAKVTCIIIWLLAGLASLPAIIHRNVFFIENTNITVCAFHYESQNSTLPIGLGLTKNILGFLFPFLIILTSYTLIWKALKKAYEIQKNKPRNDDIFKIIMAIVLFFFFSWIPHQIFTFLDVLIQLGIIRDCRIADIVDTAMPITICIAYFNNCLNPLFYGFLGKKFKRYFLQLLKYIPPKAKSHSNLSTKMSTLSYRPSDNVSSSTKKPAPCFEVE
SMILES,half-life at 1 µM [1] [min],CLint scaled at 1 µM [2] [mL/min/kg],EC50 [3] [nM],EC50 [4] [nM],other results
COc1cccc(OC)c1-c1cc(C(=O)N[C@@H](CCN2CCCCC2)CC(=O)Nc2nccs2)nn1C1CCCC1,27,46.7,1,,
COc1cccc(OC)c1-c1cc(C(=O)N[C@@H](CCN2C(C)CCCC2C)CC(=O)NC2CCC2)nn1C1CCCC1.Cl (some centres undefined),52,23.9,33,459,
CC(C)NCC(O)COc1cccc2ccccc12 (centres undefined) [PROPRANOLOL],,,,,"fraction unbound at 4 h, 10 µM [5]: 0.39"
COc1cccc(OC)c1-c1cc(C(=O)N[C@@H](CCN2CCCCC2)Cc2nnc[nH]2)nn1C1CCCC1,33,37.8,134,523,
COc1cccc(OC)c1-c1cc(C(=O)N[C@@H](CCN2CCCCC2)CC(=O)Nc2nnn[nH]2)nn1C1CCCC1,24.2,25.8,,,
COc1cccc(OC)c1-c1cc(C(=O)N[C@@H](CCN2CCCCC2)CC(=O)N(C)c2nccs2)nn1C1CCCC1,37,33.4,5,14,
COCCN(C)C(=O)C[C@H](CCN1CCCCC1)NC(=O)c1cc(-c2c(OC)cccc2OC)n(C2CCCC2)n1,,,2410,> 10000,

# More lines, main results first:
half-life at 1 µM [1] [min],CLint scaled at 1 µM [2] [mL/min/kg],EC50 [3] [nM],EC50 [4] [nM],SMILES,other results
38,32.4,,,COc1cccc(OC)c1-c1cc(C(=O)N[C@@H](CCN2CCCCC2)CC(=O)NC2CC(F)(F)C2)nn1C1CCCC1,
37,33.3,105,326,COc1cccc(OC)c1-c1cc(C(=O)N[C@@H](CCN2CCCCC2)CC(=O)N(C)C2CCC2)nn1C1CCCC1,
17,73.1,237,1350,COc1cccc(OC)c1-c1cc(C(=O)N[C@@H](CCN2CCOCC2)CC(=O)NC2CCC2)nn1C1CCCC1.Cl,
62,20,,,COc1cccc(OC)c1-c1cc(C(=O)N[C@@H](CCN2CCCCC2)CC(=O)NC2CCC2)nn1C1CCCC1.Cl,"half-life [6]: 804 min; Cmax [7]: 1580 ng/mL; CL/F [8]: 83 mL/min/kg; AUC at 24 h [9]: 3000 ng·h/mL; EC50 [10]: 22 nM; fraction unbound at 4 h, 10 µM [5]: 0.09; inhibition (INH) [11]: Not Active; AUC at 24 h [12]: 1080 ng·h/mL; inhibition at 1 h, 10 µM [13]: < 50%; Cmax [14]: 103 ng/mL; solubility kinetic at 2 h [15]: 192 µM; half-life [16]: 162 min; EC50 [17]: > 10000 nM"
38,32.4,8,159,COc1cccc(OC)c1-c1cc(C(=O)N[C@@H](CCN2CCCCCC2)CC(=O)NC2CCC2)nn1C1CCCC1.Cl,
